Screens (PubChem BioAssay)
KCNQ1 inh = human KCNQ1 channel inhibition; P51787; CHO-K1 KCNQ1, FluxOR thallium flux fluorescence; hits give high values; B-score at 10 µM; hit rate 1.3% among 310,000;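 active means compounds whose thallium flux B-score, printed positive for inhibition, exceeds three library SD while starting fluorescence stays within three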;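 further: channel opened by potassium depolarization with thallium stimulus after 20 min compound exposure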
KCNK3 block = human KCNK3 channel inhibition, primary screen; CHO-KCNK3 thallium flux, FluxOR fluorescence; hits give low values; AID 602410; B-score at 10 µM; hit rate 0.84% among 340,000;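 active means B-score under library mean minus 4 SD, starting fluorescence ratio at most library mean plus 5 SD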;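 further: more negative B-score means stronger inhibition of thallium flux through KCNK3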
KCNK9 inh = human KCNK9 channel inhibition. Q9NPC2. HEK293 KCNK9, FluxOR thallium flux fluorescence; hits give low values. B-score at 10 µM. hit rate 1.2% among 310,000;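 active means ratio B-score over 3 SD below the library mean, with starting fluorescence within 5 SD of its mean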;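 further: negative B-score means less thallium flux so channel inhibition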
hERG rescue = shields human hERG channel from block by proarrhythmic agents; Q12809; CHO-hERG, FluxOR thallium flux, dofetilide IC70 present; activation (rescue from dofetilide block), less the hit threshold, % at 10 µM; hit rate 0.51% among 310,000;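 active means activation above the mean of controls blocked by dofetilide plus 5 SD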;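 further: thallium influx through hERG after potassium depolarization seen as dye fluorescence rise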
Target sequence (Q12809 whole entry, looked up): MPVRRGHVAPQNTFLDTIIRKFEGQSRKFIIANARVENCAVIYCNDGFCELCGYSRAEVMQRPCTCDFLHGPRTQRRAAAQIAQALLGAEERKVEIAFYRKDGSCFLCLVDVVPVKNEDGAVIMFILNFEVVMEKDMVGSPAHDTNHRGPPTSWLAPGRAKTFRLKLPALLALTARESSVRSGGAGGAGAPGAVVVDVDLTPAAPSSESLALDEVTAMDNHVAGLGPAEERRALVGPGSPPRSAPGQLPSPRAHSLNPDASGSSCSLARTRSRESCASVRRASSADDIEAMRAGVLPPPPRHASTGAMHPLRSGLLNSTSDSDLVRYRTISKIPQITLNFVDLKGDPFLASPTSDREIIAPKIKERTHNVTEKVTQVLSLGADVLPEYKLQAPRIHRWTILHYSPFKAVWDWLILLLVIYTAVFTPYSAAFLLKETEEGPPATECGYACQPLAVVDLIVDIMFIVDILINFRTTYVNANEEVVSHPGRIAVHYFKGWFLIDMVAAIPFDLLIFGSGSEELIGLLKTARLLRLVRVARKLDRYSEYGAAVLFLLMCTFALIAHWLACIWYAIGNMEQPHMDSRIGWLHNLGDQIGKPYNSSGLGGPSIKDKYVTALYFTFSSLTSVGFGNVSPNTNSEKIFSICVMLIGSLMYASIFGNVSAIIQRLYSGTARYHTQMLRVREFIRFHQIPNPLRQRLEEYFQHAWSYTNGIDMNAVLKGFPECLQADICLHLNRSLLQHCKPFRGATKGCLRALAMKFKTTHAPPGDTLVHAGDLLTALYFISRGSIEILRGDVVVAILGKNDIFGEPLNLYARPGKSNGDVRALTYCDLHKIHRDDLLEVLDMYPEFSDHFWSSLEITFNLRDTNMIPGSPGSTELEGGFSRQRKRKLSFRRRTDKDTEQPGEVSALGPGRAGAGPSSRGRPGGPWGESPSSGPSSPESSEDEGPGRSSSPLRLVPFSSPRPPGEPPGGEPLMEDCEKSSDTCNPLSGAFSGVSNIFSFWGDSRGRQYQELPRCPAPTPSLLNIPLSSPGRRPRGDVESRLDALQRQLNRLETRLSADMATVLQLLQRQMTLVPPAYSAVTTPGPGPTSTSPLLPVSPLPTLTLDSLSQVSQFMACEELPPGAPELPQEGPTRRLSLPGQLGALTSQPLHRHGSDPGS
Cl transport mod = modulates chloride dependent transport by human KCC2 | B-score of Tl+ flux slope (higher = more flux/activation; lower = inhibition) at 10 µM | hit rate 2.2% among 190,000 | KCC2 cells, thallium flux FluoZin-2 fluorescence;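 active means thallium flux slope and its plate-corrected score both differing from the plate sample mean at a set confidence after two filtering rounds, in either direction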;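 further: slope of fluorescence scaled to starting intensity during 10 to 20 s after thallium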
KCNQ1 act = human KCNQ1 channel potentiation or activation | P51787 | CHO-K1 KCNQ1, thallium flux FluxOR fluorescence; hits give high values | B-score at 10 µM | hit rate 0.35% among 310,000 | AID 2648;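 active means fluorescence ratio B-score, a plate-corrected score, at least three library SD, with initial intensity B-score within 5 SD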
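Assay system: CHO-K1 cells stably expressing KCNQ1; Medium: assay buffer with matched DMSO; Also added: K+/Tl+ depolarizing stimulus; Dosing: single dose; Timing: dye 90 min, compound 20 min, room temperature; Measured by: kinetic FluxOR thallium fluorescence, 10-s 1-Hz baseline, 110-s post-stimulus read; Read-out: peak-minus-minimum fluorescence over initial fluorescence, negative-control normalized, B-scored.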
The depositor's hits bear a star; i = inactive; x = not tested or not shown; ! = a repeat was not active. This is a sample that favours compounds with a hit; in the whole collection about 4.1% have one here.

SMILES | KCNQ1 inh | KCNK3 block | KCNK9 inh | hERG rescue | Cl transport mod | KCNQ1 act
CCCCCC(=O)Nc1nc(C)c(-c2csc(Nc3cc(OC)ccc3OC)n2)s1 | i | i | -7.25* | -9.9 | 1.05 | i
CN(C)CCCNC(=O)c1ccc(-c2nc(-c3ccc(Cl)cc3)cs2)cc1 | i | i | -7.17* | -38.9 | x | i
Oc1c(Br)cc(Br)cc1CNc1cnc2ccccc2c1 | 6* | i | i | -10.1 | x | i
CCCCCCCCCn1c2c(c(=N)c3c1CCC3)CCCC2 | 10* | -12.1* | i | -31.4 | -0.0184 | i
O=C(Nc1ccccc1N1CCOCC1)c1cccc(F)c1 | i | i | i | -21.0 | 0.364 | i
Cc1cccc(N(CC(=O)NCc2ccco2)C(=O)CCC(=O)Nc2ccccn2)c1 | i | i | i | -3.8 | -0.0121 | i
CCCCCCCCCCCCCCCC[n+]1ccccc1 | x | -11.2*! | x | x | x | x
CCO[C@H]1OC(C(=O)NC2CC2)=C[C@@H](c2coc3ccccc3c2=O)[C@@H]1CCCO | i | i | i | -9.2 | 1.85 | i
COc1cccc(NC(=O)CN(C)C(=O)c2cc(-c3ccccc3)nc3ccccc23)c1 | i | i | i | -14.4 | x | i
CCN1C(=O)C(Cc2nc3ccccc3c(=O)n2-c2ccccc2)c2ccccc21 (centres undefined) | i | i | i | -9.8 | x | i
CNC(=S)N/N=C/c1cc(Br)cc(Br)c1O | i | i | i | 1.2 | 2.09 | i
O=C(CCn1c(=O)c2sccc2n(CC(=O)OCc2ccccc2)c1=O)NCc1ccco1 | i | i | i | -24.9 | x | i
O=C(O)CC/C(=C\c1cc([N+](=O)[O-])ccc1Cl)c1nc2ccccc2s1 | i | i | i | -17.3 | -10.3* | i
O=C(NC(=S)Nc1ccccc1N1CCOCC1)c1cccs1 | i | i | i | 2.9 | 38.9* | i
S=C(NCC1CCCO1)N1CCN(c2cccc(Cl)c2)CC1 (centres undefined) | i | i | i | -12.8 | -1.05 | i
CCOc1ccc(C(=O)Nc2cccc(C(=O)O)c2)cc1Cl | i | i | i | -7.2 | -0.658 | i
CC(=O)N(C1=C(N)C(=O)c2ccccc2C1=O)C(C)C | i | i | i | 6.3* | 0.241 | i
COC(=O)c1cccc(C23CC4(C2)[C@H](CN(C)[C@@H]4c2ccccc2)C3c2ccccc2)c1 (some centres undefined) | i | i | i | -8.0 | -0.557 | i
O=C(NC1CCCCCC1)c1nnc(Cc2ccc(Cl)cc2)o1 | i | i | i | -12.2 | 0.262 | i
Cc1c(NC(=O)C(C)OC(=O)c2cc(-c3cccc4ccccc34)nc3ccccc23)c(=O)n(-c2ccccc2)n1C (centres undefined) | 6* | i | i | -18.4 | -1.62 | i
CCCCCCCCNc1nc(Cl)nc(NCc2ccco2)n1 | i | i | i | -7.1 | 0.00196 | i
CCn1cnc2c1c(=O)n(CC(=O)NCc1ccccc1)c(=O)n2Cc1ccccc1 | i | i | i | -6.7 | 2.72 | i
COc1ccc(/C=N\NC(=O)c2ccccc2Br)cc1COc1c(F)c(F)cc(F)c1F | 6* | i | i | -8.7 | x | i
O=[N+]([O-])c1cccc(/C=N\N=C2c3ccccc3-c3ccccc32)c1O | i | i | i | -19.3 | 0.429 | i
Cc1noc(C)c1CSCC(=O)N(C)CC(=O)Nc1ccc(Cl)c(Cl)c1 | i | i | i | -17.9 | x | i
SMILES | KCNQ1 inh | KCNK3 block | KCNK9 inh | hERG rescue | Cl transport mod | KCNQ1 act
Cc1cc(Cl)c(S(=O)(=O)N2CCN(c3ccc(F)cc3)CC2)cc1OCC(N)=O | i | i | i | 6.0* | 1.62 | i
N#Cc1ccccc1OCC(=O)OCC(=O)c1ccc2c(c1)NC(=O)CO2 | i | i | i | 5.4* | -0.0101 | i
CSc1ncnc2c1ccn2CC(=O)Nc1ccc(C)c(C)c1 | x | i | x | x | x | x
O=C1/C(=C/c2ccc(O)c([N+](=O)[O-])c2)SC(=S)N1Cc1ccccc1 | 8* | i | i | -13.8 | -0.341 | i
Cc1cccc(-n2c(C)cc(C=C3C(=O)c4ccccc4C3=O)c2C)c1 | 6* | i | i | -4.4 | -0.553 | i
O=C(c1ccc(COc2ccccc2Cl)o1)N1CCN(c2ccccc2)CC1 | i | i | i | -16.7 | -1.74 | i
CCc1nnc(NC(=O)c2ccc3ncsc3c2)s1 | i | i | i | -13.2 | 0.569 | i
O=C(CN1C(=O)c2ccccc2C1=O)OC(C(=O)c1ccc(Cl)cc1)c1ccccc1 (centres undefined) | i | i | i | -2.6 | 1.16 | i
O=C(COC(=O)c1ccccc1Nc1cccc(C(F)(F)F)c1)NCc1ccco1 | i | -8.88* | i | -0.9 | x | i
CN(CC(=O)NCc1ccccc1)CC(=O)Nc1ccc(Cl)c(C(F)(F)F)c1 | x | -9.36* | x | x | x | x
CCOc1ccc(S(=O)(=O)Nc2ccc(C(=O)NCC3(N4CCCCC4)CCCCC3)cc2)cc1 | i | i | i | -11.5 | x | i
O=C(NNC(=S)NCCc1ccccc1)c1ccc(Br)s1 | 8* | i | i | -2.6 | -0.704 | i
COc1ccccc1N1CCN(C(=O)c2cc(N3C(=O)C4C5CCC(C5)C4C3=O)ccc2Cl)CC1 (centres undefined) | i | i | i | -7.7 | 0.323 | i
Cc1ccc(NC(=O)C(=O)NN=C2CCCC2)cc1C | i | i | i | -6.2 | 0.047 | i
CCn1cnc2c1c(=O)n(CC(=O)N1CCc3ccccc31)c(=O)n2Cc1ccccc1 | i | i | i | -12.5 | -1.41 | i
COc1ccc(/C=N\NC(=S)SCN2C(=O)C3CCC(C)(C2=O)C3(C)C)cc1 (centres undefined) | i | i | i | -0.4 | 14* | 16*
O=C(Nc1ccc(-c2nnn(CC(=O)N3CCN(C(=O)c4ccco4)CC3)n2)cc1)c1ccc(F)cc1 | i | i | i | -8.1 | -0.512 | i
O=C1CCC(=O)N1OCCOc1ccc(Cl)c2ccccc12 | 6* | i | i | -14.4 | -0.304 | i
O=C(COc1ccc([N+](=O)[O-])cc1)Nc1ccc(S(=O)(=O)N2CCOCC2)cc1 | i | i | i | -6.2 | x | i
Nc1nc(SCc2ccccc2Cl)c2ncn(C3OC(CO)C(O)C3O)c2n1 (centres undefined) | x | i | x | x | x | x
CCN(C(=O)CC(C)C)c1nnc(Cn2nnc3ccccc32)s1 | i | i | i | -12.1 | -1.02 | i
Cc1cccc(NCc2ccccc2OCc2ccccc2F)c1 | 9* | i | -7.46* | -12.9 | -0.297 | i
CCN(CC)CCNc1ncnc2c1sc1nc(N3CCCC3)c3c(c12)CC(C)(C)OC3 | i | i | i | -14.1 | -0.154 | 8*
Cc1ccc(-c2cn(-c3ccccc3)c(SCC(=O)NC3CCS(=O)(=O)C3)n2)cc1C (centres undefined) | i | i | i | -2.2 | 11.7* | i
